Format in all cases: functional
Assay [1] has as its system Staphylococcus aureus. Kind of assay: Antimicrobial activity against Staphylococcus aureus 375 ATCC 3538p after 18 hrs by broth dilution method. To be noted: Staphylococcus aureus, 375, 18 h. Put shortly: (§1)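 MIC by broth dilution per NCCLS recommendations in Mueller-Hinton II medium. Inoculum 5 × 10^5 cfu/mL, antibiotic concentrations 128-0.0625 µg/mL. Microtiter plates incubated 18 h at 35 °C in ambient air. MIC read at end of incubation.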
Background: Dilution methods test growth across graded concentrations, often in twofold steps.

In assay [2] the test system is Escherichia coli. Put plainly: Antimicrobial activity against Escherichia coli 442 GC4559 after 18 hrs by broth dilution method. Conditions: Escherichia coli, 442, 18 h. Put shortly: as §1
For assay [3], the system named is Escherichia coli. Put plainly: Antimicrobial activity against Escherichia coli 389 GC4560 expressing imp after 18 hrs by broth dilution method. Conditions: Escherichia coli, 389, 18 h. Summed up: as §1
The subject of assay [4] is Staphylococcus aureus. Put plainly: Antimicrobial activity against methicillin-resistant Staphylococcus aureus 310 SSC8224 after 18 hrs by broth dilution method. Conditions: Staphylococcus aureus, 310, 18 h. Summed up:
(§2)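 MIC by broth dilution following NCCLS recommendations, Mueller-Hinton II medium; inoculum 5 × 10^5 cfu/mL; antibiotic range 128-0.0625 µg/mL; microtiter plates incubated 18 h at 35 °C in ambient air; MIC read after incubation.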

For assay [5], the system named is Enterococcus faecium. Kind of assay: Antimicrobial activity against Enterococcus faecium 436 ID3151 after 18 hrs by broth dilution method. To be noted: Enterococcus faecium, 436, 18 h. Put shortly:
as §1

Assay [6] relates to Candida albicans. Kind of assay: Antimicrobial activity against Candida albicans 54 CA300 after 18 hrs by broth dilution method. Conditions: Candida albicans, 54, 18 h. Put shortly:
as §1

Assay [7] has as its system Enterococcus faecium. Kind of assay: Antimicrobial activity against vancomycin-resistant Enterococcus faecium 379 NC12204 after 18 hrs by broth dilution method. To be noted: Enterococcus faecium, 379, 18 h. Summed up:
as §2

In brackets after ≈: the same amount, converted by molar mass.

The term MIC denotes the least concentration at which growth counts as inhibited. The low end stands for inhibition by little substance, the high end for a need for much substance. With `CC(C)=CCC/C(C)=C/CC/C(C)=C/CN1C(=O)c2ccc(F)c(O)c2Nc2c(O)cc(O)cc21`, the MIC in assay [1] is 32 µg/mL (≈ 66.6 µM); in assay [2], above 128 µg/mL; in assay [3], above 128 µg/mL; in assay [4] it was 16 µg/mL (≈ 33.3 µM); in assay [5], 32 µg/mL (≈ 66.6 µM); in assay [6] it was above 128 µg/mL. This compound showed an MIC in assay [7] of 32 µg/mL (≈ 66.6 µM).

`CC(C)=CCC/C(C)=C/CC/C(C)=C/CN1C(=O)c2cccc(O)c2Nc2c(O)cc(O)cc21` [DIAZEPINOMICIN]: the MIC was 16 µg/mL (≈ 34.6 µM) in assay [1]; above 128 µg/mL in assay [2]; above 128 µg/mL in assay [3]; 8 µg/mL (≈ 17.3 µM) in assay [4]; 64 µg/mL (≈ 138 µM) in assay [5]; above 128 µg/mL in assay [6]. In assay [7], this compound showed a minimum inhibitory concentration (MIC) of 32 µg/mL (≈ 69.2 µM).

`CC(C)=CCC/C(C)=C/CC/C(C)=C/CN1C(=O)c2cc(F)cc(O)c2Nc2c(O)cc(O)cc21`: the MIC in assay [1] is 16 µg/mL (≈ 33.3 µM); in assay [2], above 128 µg/mL; in assay [3] it was above 128 µg/mL; in assay [4], 8 µg/mL (≈ 16.6 µM); in assay [5], 32 µg/mL (≈ 66.6 µM); in assay [6] it was above 128 µg/mL. Further, the MIC in assay [7] was 16 µg/mL (≈ 33.3 µM).

For the origin of these results see ChEMBL document CHEMBL1152322, “Evaluating indole-related derivatives as precursors in the directed biosynthesis of diazepinomicin analogues” (2009).
